Source: ChEMBL document CHEMBL4020827, “Targeting Multiple Effector Pathways in Pancreatic Ductal Adenocarcinoma with a G-Quadruplex-Binding Small Molecule” (J Med Chem, 2018)
Calls of active or inactive are those of the source. The calls are words filed in the database; no cut-off is given here.

Legend:
[1] = system: Mus musculus; assay: Nephrotoxicity in CD-1 nude mouse xenografted with human MIAPaCa2 cells at 15 mg/kg, iv administered twice weekly for 4 weeks by hematoxylin and eosin staining based assay; type: toxicity, organism-based; settings: in vivo, 672 h
[2] = species on record: Homo sapiens; assay: Binding affinity to 5'-FAM/3'-TAMRA labeled human telomeric F21T G-quadruplex DNA assessed as change in melting temperature at 1 uM by FRET assay
Method in brief: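 FRET melting with FAM/TAMRA dual-labelled oligonucleotides at 400 nM, annealed at 95 °C for 10 min in 60 mM potassium cacodylate pH 7.4 and slowly cooled. Ligand final 1 μM; solution contains 50 mM K+. Fluorescence read every 0.5 °C over 30–100 °C with 30 s hold, excitation 450–495 nm and emission 515–545 nm. ΔTm from curve fitting, triplicate measurements.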

[3] = system: MCF7; assay: Growth inhibition of human MCF7 cells after 96 hrs by SRB assay; type: functional, cell-based; settings: MCF7, 96 h
[4] = system: MIA PaCa-2; assay: Growth inhibition of human MIAPaCa2 cells after 96 hrs by SRB assay; type: functional, cell-based; settings: MIA PaCa-2, 96 h
Method in brief: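 Cell lines kept at 37 °C, 5% CO2 in medium with 10% FBS and 2 mM L-glutamine. Compound dissolved in water, filter-sterilised, 10 mM stock diluted into media. Growth read by 96 h sulforhodamine B assay, absorbance at 540 nm. IC50 taken from mean absorbance per concentration as % of untreated wells, >3 individual determinations with standard deviations.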

[5] = system: PANC-1; assay: Growth inhibition of human PANC1 cells after 96 hrs by SRB assay; type: functional, cell-based; settings: PANC-1, 96 h
[6] = Binding affinity to 5'-FAM/3'-TAMRA labeled human telomeric F21T G-quadruplex DNA by direct fluorescence method
Method in brief: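 Buffer was 50 mM KCl, 10 mM Tris-HCl, 1 mM EDTA, pH 7.3, 25 °C, quartz cuvette. Quenching of ligand emission at 570 nm tracked; KD from a quadratic quenching fit.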

[7] = system: PANC-1; assay: Effect on ARF6 gene expression in human PANC1 cells at 400 nM after 6 hrs by RNA sequence analysis relative to control; type: functional
Method in brief: (§1)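 PANC-1 (0.35 x 10^6) or MIA PaCa-2 (1.5 x 10^6) cells seeded overnight in 60 mm plates, then exposed to 400 nM compound for 6 or 24 h; untreated cells as controls. Cells were mycoplasma-free and STR-certified. Differential expression by RNA-seq, called at FDR < 0.1.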

[8] = system: PANC-1; assay: Effect on PCK2 gene expression in human PANC1 cells at 400 nM after 6 hrs by RNA sequence analysis relative to control; type: functional
[9] = system: PANC-1; assay: Effect on PFKL gene expression in human PANC1 cells at 400 nM after 6 hrs by RNA sequence analysis relative to control; type: functional
[10] = system: PANC-1; assay: Effect on PIK3R3 gene expression in human PANC1 cells at 400 nM after 6 hrs by RNA sequence analysis relative to control; type: functional
[11] = system: MIA PaCa-2; assay: Effect on AKT1 gene expression in human MIAPaCa2 cells at 400 nM after 6 hrs by RNA sequence analysis relative to control; type: functional; method in brief: as §1
[12] = system: MIA PaCa-2; assay: Effect on FASN gene expression in human MIAPaCa2 cells at 400 nM after 6 hrs by RNA sequence analysis relative to control; type: functional; method in brief: as §1
[13] = system: MIA PaCa-2; assay: Effect on IGF2 gene expression in human MIAPaCa2 cells at 400 nM after 6 hrs by RNA sequence analysis relative to control; type: functional; method in brief: as §1
[14] = system: MIA PaCa-2; assay: Effect on MAPK11 gene expression in human MIAPaCa2 cells at 400 nM after 6 hrs by RNA sequence analysis relative to control; type: functional
[15] = system: MIA PaCa-2; assay: Effect on MAPK12 gene expression in human MIAPaCa2 cells at 400 nM after 6 hrs by RNA sequence analysis relative to control; type: functional
[16] = system: MIA PaCa-2; assay: Effect on MAPK9 gene expression in human MIAPaCa2 cells at 400 nM after 6 hrs by RNA sequence analysis relative to control; type: functional
[17] = system: MIA PaCa-2; assay: Effect on PRDM16 gene expression in human MIAPaCa2 cells at 400 nM after 6 hrs by RNA sequence analysis relative to control; type: functional
[18] = system: MIA PaCa-2; assay: Effect on PRKCZ gene expression in human MIAPaCa2 cells at 400 nM after 6 hrs by RNA sequence analysis relative to control; type: functional
Method in brief: (§2)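 RNA-seq: cells seeded overnight in 60 mm plates (PANC-1 0.35 x 10^6, MIA PaCa-2 1.5 x 10^6 cells/well), then exposed to 400 nM compound for 6 or 24 h against untreated controls. Cell lines mycoplasma-free by RNA-capture ELISA and STR-profiled. Differentially expressed genes called at FDR < 0.1.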

[19] = system: MIA PaCa-2; assay: Effect on ROBO3 gene expression in human MIAPaCa2 cells at 400 nM after 6 hrs by RNA sequence analysis relative to control; type: functional; method in brief: as §2
[20] = system: PANC-1; assay: Effect on CTBP1 gene expression in human PANC1 cells at 400 nM after 24 hrs by RNA sequence analysis relative to control; type: functional; method in brief: as §1
[21] = system: PANC-1; assay: Effect on GLI4 gene expression in human PANC1 cells at 400 nM after 24 hrs by RNA sequence analysis relative to control; type: functional; method in brief: as §1
[22] = system: PANC-1; assay: Effect on PLXNA1 gene expression in human PANC1 cells at 400 nM after 24 hrs by RNA sequence analysis relative to control; type: functional
[23] = system: PANC-1; assay: Effect on ROBO3 gene expression in human PANC1 cells at 400 nM after 24 hrs by RNA sequence analysis relative to control; type: functional; method in brief: as §2
[24] = system: PANC-1; assay: Effect on TEAD3 gene expression in human PANC1 cells at 400 nM after 24 hrs by RNA sequence analysis relative to control; type: functional; method in brief: as §2
[25] = system: PANC-1; assay: Effect on ULK1 gene expression in human PANC1 cells at 400 nM after 24 hrs by RNA sequence analysis relative to control; type: functional; method in brief: as §2
[26] = system: MIA PaCa-2; assay: Effect on MAPK11 gene expression in human MIAPaCa2 cells at 400 nM after 24 hrs by RNA sequence analysis relative to control; type: functional
[27] = system: MIA PaCa-2; assay: Effect on MAPK12 gene expression in human MIAPaCa2 cells at 400 nM after 24 hrs by RNA sequence analysis relative to control; type: functional
[28] = system: MIA PaCa-2; assay: Effect on PFKFB4 gene expression in human MIAPaCa2 cells at 400 nM after 24 hrs by RNA sequence analysis relative to control; type: functional
[29] = system: MIA PaCa-2; assay: Effect on PIK3R2 gene expression in human MIAPaCa2 cells at 400 nM after 24 hrs by RNA sequence analysis relative to control; type: functional
[30] = system: MIA PaCa-2; assay: Effect on RPTOR gene expression in human MIAPaCa2 cells at 400 nM after 24 hrs by RNA sequence analysis relative to control; type: functional; method in brief: as §2
[31] = system: MIA PaCa-2; assay: Effect on SHC2 gene expression in human MIAPaCa2 cells at 400 nM after 24 hrs by RNA sequence analysis relative to control; type: functional; method in brief: as §2
[32] = species on record: Homo sapiens; assay: Stabilization of G-quadruplex DNA in human PANC1 cells assessed as increase in BG4 foci at 400 nM after 6 to 24 hrs by FITC/Cy5/DAPI staining based immunofluorescence assay; type: cell-based

For `O=C1c2ccc3c4c(c(NCCN5CCCC5)cc(c24)C(=O)N1CCCN1CCOCC1)C(=O)N(CCCN1CCOCC1)C3=O`, the Activity [1] was “Non-Toxic”, the ΔTm [2] was 11.8 °C and the IC50 [3] was 159 nM. For the same compound, the IC50 [4] was 7 nM, the IC50 [5] was 18 nM and the Kd [6] was 67 nM. It also gave a log2FC [7] of -0.74, a log2FC [8] of -0.01 and a log2FC [9] of -0.21. The log2FC [10] was -0.16, the log2FC [11] was -0.2 and the log2FC [12] was -0.06. The log2FC [13] was -2.72, the log2FC [14] was -0.53 and the log2FC [15] was -0.47. It also gave a log2FC [16] of -0.09, a log2FC [17] of -2.73 and a log2FC [18] of -1.87. The log2FC [19] was -0.86, the log2FC [20] was -0.98 and the log2FC [21] was -1.71. It also gave a log2FC [22] of -1.5, a log2FC [23] of -0.85 and a log2FC [24] of 0.07. The log2FC [25] was -0.81, the log2FC [26] was -2.56 and the log2FC [27] was -1.23. For the same compound, the log2FC [28] was -0.93, the log2FC [29] was -1.14 and the log2FC [30] was -0.68. For the same compound, the log2FC [31] was -1.96 and the Activity [32] was “Active”.
